Source: ChEMBL document CHEMBL5678799 (Biochem J, 2009)
Activity calls are given as the source filed them. The calls are words filed in the database; no cut-off is given here.

What was measured:
[1] = molecular target: MAP/microtubule affinity-regulating kinase 3 (Homo sapiens) (UniProt P27448); assay: Inhibition of recombinant human N-terminal His6-tagged MARK3 (2 to 729 residues) expressed in baculovirus infected Sf21 cells assessed as remaining activity at 10 uM using CHKtide as substrate incubated for 30 mins in presence of [gamma-33P]ATP by filter binding method relative to control
[2] = molecular target: Mitogen-activated protein kinase 11 (Homo sapiens) (UniProt Q15759); assay: Inhibition of recombinant human N-terminal GST-tagged P38beta (1 to 364 residues) expressed in Escherichia coli assessed as remaining activity at 10 uM using MBP as substrate incubated for 30 mins in presence of [gamma-33P]ATP by filter binding method relative to control
Outline: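 Panel assays were run for 30 min at 21 °C, within the linear range for time and enzyme. […] Results are percent activity remaining relative to compound-free control, averaged from triplicate ± S.D.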

mTORC2 (Homo sapiens) [3] = molecular target: T1, mTORC2 (Homo sapiens) (UniProt P42345+Q6R327+Q9BVC4+Q9BPZ7); settings: HEK293, dose 30-1000 nM, time 30.0 min
Homo sapiens = organism: Homo sapiens; assay: Inhibition of choline kinase (unknown origin) assessed as remaining activity at 1 uM using choline as substrate incubated for 30 mins in presence of ATP by Kinase Glo assay relative to control
Outline: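 Choline kinase assayed with 1 mM choline, 1 μM ATP in 25 mM glycine/NaOH pH 8.5, 67 mM KCl, 5 mM MgCl2, 1 mM DTT, 30 min at room temperature. Stopped with Kinase-Glo Plus, luminescence read after 10 min. Activity relative to control, triplicate.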

[4] = molecular target: Serine/threonine-protein kinase pim-1 (Homo sapiens) (UniProt P11309); assay: Inhibition of recombinant human N-terminal His6-tagged PIM1 (2 to 313 residues) expressed in baculovirus infected Sf21 cells assessed as remaining activity at 10 uM using RSRHSSYPAGT as substrate incubated for 30 mins in presence of [gamma-33P]ATP by filter binding method relative to control
Outline: (§1)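 Incubations ran robotically for 30 min at room temperature (21 °C) under linear conditions. Results are percent activity remaining versus controls without compound, as the mean of triplicates ± S.D.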

[5] = molecular target: Inhibitor of nuclear factor kappa-B kinase subunit epsilon (Homo sapiens) (UniProt Q14164); assay: Inhibition of recombinant human N-terminal GST-tagged IKKepsilon (1 to 716 residues) expressed in baculovirus infected Sf21 cells assessed as remaining activity at 10 uM using MBP as substrate incubated for 30 mins in presence of [gamma-33P]ATP by filter binding method relative to control
Outline: (§2)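 Incubation was 30 min at room temperature (21 °C) under conditions linear with time and enzyme amount. Activity is reported as percent of control lacking compound, triplicate mean ± S.D.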

mTORC1 (Homo sapiens) [6] = molecular target: T2, mTORC1 (Homo sapiens) (UniProt P42345+Q8N122+Q9BVC4); settings: HEK293, dose 30.0 nM, time 30.0 min
[7] = molecular target: Mitogen-activated protein kinase 14 (Homo sapiens) (UniProt Q16539); assay: Inhibition of recombinant human N-terminal GST-tagged P38alpha (1 to 360 residues) expressed in Escherichia coli assessed as remaining activity at 10 uM using MBP as substrate incubated for 30 mins in presence of [gamma-33P]ATP by filter binding method relative to control; outline: as §2
[8] = molecular target: Ephrin type-A receptor 2 (Homo sapiens) (UniProt P29317); assay: Inhibition of recombinant human N-terminal GST-tagged EPHA2 (591 to 976 residues) expressed in Escherichia coli assessed as remaining activity at 10 uM using Poly (Glu,Tyr) as substrate incubated for 30 mins in presence of [gamma-33P]ATP by filter binding method relative to control
Outline: (§3)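 Run robotically for 30 min at 21 °C under linear conditions. Compound at 1 or 10 µM. Percentage activity remaining versus control without compound, triplicate mean ± S.D.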

[9] = molecular target: Dual specificity mitogen-activated protein kinase kinase 1 (Homo sapiens) (UniProt Q02750); assay: Inhibition of recombinant human MKK1 (2 to 393 residues) expressed in Escherichia coli assessed as remaining activity at 10 uM using MBP as substrate incubated for 30 mins in presence of [gamma-33P]ATP by filter binding method relative to control
Outline: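 Kinase panel run robotically at 21 °C for 30 min, linear in time and enzyme. […] Compound tested at 1 or 10 µM. Activity given as percentage of incubations without compound, mean of triplicates ± S.D.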

[10] = molecular target: Ribosomal protein S6 kinase alpha-3 (Homo sapiens) (UniProt P51812); assay: Inhibition of recombinant human N-terminal His6-tagged RSK2 (2 to 740 residues) expressed in baculovirus infected Sf21 cells assessed as remaining activity at 1 uM using KKLNRTLSVA as substrate incubated for 30 mins in presence of [gamma-33P]ATP by filter binding method relative to control
Outline: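 Assays ran 30 min at 21 °C, robotically and in the linear range. Remaining activity is given relative to incubations lacking compound, as the average of triplicate determinations ± S.D.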

mTORC2 (Homo sapiens) [11] = molecular target: T1, mTORC2 (Homo sapiens); settings: HEK293, dose 30-1000 nM, time 30.0 min; remark: listed apart in the source
[12] = molecular target: Inhibitor of nuclear factor kappa-B kinase subunit epsilon (Homo sapiens) (UniProt Q14164); assay: Inhibition of recombinant human N-terminal GST-tagged IKKepsilon (1 to 716 residues) expressed in baculovirus infected Sf21 cells assessed as remaining activity at 1 uM using MBP as substrate incubated for 30 mins in presence of [gamma-33P]ATP by filter binding method relative to control; outline: as §2
MEF = assay: Inhibition of mTORC2 in serum starved mLST8 knockout MEF cells assessed as reduction IGF1-stimulated AKT phosphorylation at Thr308 residue at 100 to 1000 nM incubated for 20 mins by immunoblot analysis; format: cell-based; settings: Mus musculus, dose 100-1000 nM
Outline: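 Serum withdrawn 16 h. Inhibitor or vehicle given 30 min before stimulation with 50 ng/ml IGF-1 for 20 min. Lysed in Tris lysis buffer and immunoblotted for Akt Thr308 phosphorylation with ECL detection. Applies to HEK-293 and to wild-type, Rictor, Sin1 or mLST8 knockout MEFs. Three independent experiments.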

[13] = molecular target: Calcium/calmodulin-dependent protein kinase type 1 (Homo sapiens) (UniProt Q14012); assay: Inhibition of recombinant human N-terminal GST-tagged CAMK1alpha (2 to 369 residues) expressed in Escherichia coli assessed as remaining activity at 10 uM using YLRRRLSDSNF as substrate incubated for 30 mins in presence of [gamma-33P]ATP by filter binding method relative to control; outline: as §3
[14] = molecular target: Tyrosine-protein kinase CSK (Homo sapiens) (UniProt P41240); assay: Inhibition of recombinant human N-terminal GST-tagged CSK (1 to 450 residues) expressed in Escherichia coli assessed as remaining activity at 1 uM Cdc2 peptide as substrate incubated for 30 mins in presence of [gamma-33P]ATP by filter binding method relative to control; outline: as §1
mTORC1 (Homo sapiens) [15] = molecular target: T2, mTORC1 (Homo sapiens); settings: HEK293, dose 30-1000 nM, time 30.0 min

COc1ccc(-c2ccc3c(N4CCOCC4)nc(N4C[C@@H](C)O[C@@H](C)C4)nc3n2)cc1CO [Ku-0063794]
Activity [1]: 93% | Activity [2]: 83% | inhibition (mTORC2 (Homo sapiens) [3]): Active | Activity (Homo sapiens): 102% | Activity [4]: 98% | Activity [5]: 100% | inhibition (mTORC1 (Homo sapiens) [6]): Active | Activity [7]: 96% | Activity [8]: 96% | Activity [9]: 43% | Activity [10]: 103% | inhibition (mTORC2 (Homo sapiens) [11]): Active | Activity [12]: 99% | inhibition (MEF): Active | Activity [13]: 101% | Activity [14]: 90% | inhibition (mTORC1 (Homo sapiens) [15]): Dose-Dependent Effect
